A short description of experiment [1]: Antiproliferative activity against human PC3 cells after 72 hrs by Alamar Blue assay. As to conditions: PC-3, 72 h. In general terms: The colour change of resazurin is a common sign of viable cells or microbes.
Experiment [2] in a line: Antiproliferative activity against human PC3 cells at 10 uM after 72 hrs by Alamar Blue assay relative to control. The note with it: PC-3, 72 h.
For experiment [3], the system named is PC-3. Description: Induction of apoptosis in human PC3 cells assessed as increase in cell size after 72 hrs by Hoechst 33342/mitotracker deep red/cellmask plasma membrane probe-based fluorescence microscopy. In kind it is functional. A digest of the protocol:
(§1)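 PC3 cells seeded at 2000/well onto compound, grown 72 h at 37 °C, 5% CO2. Stained 30 min at 37 °C with Hoechst 33342 (1/1000), 1 μM MitoTracker Deep Red and CellMask plasma membrane (1/1000), then PBS wash. Automated wide-field imaging at 20×, 25 fields/well. Nuclei segmented by Hoechst, cytoplasm by CellMask, border cells excluded. Results normalized to DMSO; at least two experiments.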

Experiment [4] concerns PC-3. Description: Induction of apoptosis in human PC3 cells assessed as appearance of rounded cells after 72 hrs by Hoechst 33342/mitotracker deep red/cellmask plasma membrane probe-based fluorescence microscopy. The experiment is classed as functional, cell-based. The gist of the method: as §1
Experiment [5] deals with PC-3. Briefly: Induction of apoptosis in human PC3 cells assessed as increase in cell area after 72 hrs by Hoechst 33342/mitotracker deep red/cellmask plasma membrane probe-based fluorescence microscopy. In kind it is functional. The gist of the method:
as §1

Experiment [6] concerns PC-3. Briefly: Induction of apoptosis in human PC3 cells assessed as increase in mitochondrial area after 72 hrs by Hoechst 33342/mitotracker deep red/cellmask plasma membrane probe-based fluorescence microscopy. The experiment is classed as functional, cell-based. A digest of the protocol:
as §1

Experiment [7] relates to PC-3. Description: Induction of apoptosis in human PC3 cells assessed as increase in nuclear intensity after 72 hrs by Hoechst 33342/mitotracker deep red/cellmask plasma membrane probe-based fluorescence microscopy. The experiment is classed as functional, cell-based. A digest of the protocol:
as §1

Experiment [8] relates to PC-3. Briefly: Induction of apoptosis in human PC3 cells assessed as increase in mitochondrial intensity after 72 hrs by Hoechst 33342/mitotracker deep red/cellmask plasma membrane probe-based fluorescence microscopy. In kind it is functional, cell-based. The gist of the method:
as §1

Experiment [9] deals with PC-3. Description: Induction of apoptosis in human PC3 cells assessed as chromatin condensation after 72 hrs by Hoechst 33342/mitotracker deep red/cellmask plasma membrane probe-based fluorescence microscopy. The experiment is classed as functional, cell-based. The gist of the method:
as §1

Experiment [10] deals with PC-3. Briefly: Induction of apoptosis in human PC3 cells assessed as appearance of aggregated mitochondrial texture after 72 hrs by Hoechst 33342/mitotracker deep red/cellmask plasma membrane probe-based fluorescence microscopy. In kind it is functional, cell-based. A digest of the protocol:
as §1

A short description of experiment [11]: Cell cycle arrest in human PC3 cells assessed as accumulation at G0/G1 phase at 0.1 uM after 24 hrs by propidium iodide staining-based flow cytometric method (reference value: 75.3 +/- 1.8%). The experiment is classed as functional. As to conditions: PC-3. The gist of the method: (§2)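 PC3 cells exposed 24 h to 0 (DMSO only), 0.1, 0.3 or 1 μM. Cells collected, washed in ice-cold PBS, fixed in 70% EtOH at −20 °C for 16 h. Stained 20 min at room temperature with 0.1% Triton X-100, 0.2 mg RNaseA and 2 μL PI (1 mg/mL) in 1 mL, then flow cytometry. Phase distribution fitted by ModFit.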

The nature of experiment [12]: Cell cycle arrest in human PC3 cells assessed as accumulation at S phase at 0.1 uM after 24 hrs by propidium iodide staining-based flow cytometric method (reference value: 15.8 +/- 0.3%). In kind it is functional. As to conditions: PC-3. A digest of the protocol:
as §2

A short description of experiment [13]: Cell cycle arrest in human PC3 cells assessed as accumulation at G2/M phase at 0.1 uM after 24 hrs by propidium iodide staining-based flow cytometric method (reference value: 8.9 +/- 1.5%). As to conditions: PC-3. In kind it is functional. The gist of the method: as §2
In general terms: Flow cytometry measures light scatter and fluorescence of single cells or particles in a stream.

The nature of experiment [14]: Cell cycle arrest in human PC3 cells assessed as accumulation at G0/G1 phase at 0.3 uM after 24 hrs by propidium iodide staining-based flow cytometric method (reference value: 75.3 +/- 1.8%). The experiment is classed as functional. As to conditions: PC-3. A digest of the protocol: as §2
Experiment [15] is described as follows: Cell cycle arrest in human PC3 cells assessed as accumulation at S phase at 0.3 uM after 24 hrs by propidium iodide staining-based flow cytometric method (reference value: 15.8 +/- 0.3%). The experiment is classed as functional. As to conditions: PC-3. The gist of the method: as §2
A short description of experiment [16]: Cell cycle arrest in human PC3 cells assessed as accumulation at G2/M phase at 0.3 uM after 24 hrs by propidium iodide staining-based flow cytometric method (reference value: 8.9 +/- 1.5%). In kind it is functional. As to conditions: PC-3. The gist of the method:
as §2

The nature of experiment [17]: Cell cycle arrest in human PC3 cells assessed as accumulation at G0/G1 phase at 1 uM after 24 hrs by propidium iodide staining-based flow cytometric method (reference value: 75.3 +/- 1.8%). In kind it is functional. The note with it: PC-3. The gist of the method: as §2
A short description of experiment [18]: Cell cycle arrest in human PC3 cells assessed as accumulation at S phase at 1 uM after 24 hrs by propidium iodide staining-based flow cytometric method (reference value: 15.8 +/- 0.3%). As to conditions: PC-3. The experiment is classed as functional. The gist of the method:
as §2

The nature of experiment [19]: Cell cycle arrest in human PC3 cells assessed as accumulation at G2/M phase at 1 uM after 24 hrs by propidium iodide staining-based flow cytometric method (reference value: 8.9 +/- 1.5%). In kind it is functional. As to conditions: PC-3. The gist of the method:
as §2

Our source for the IC50, inhibition and Activity values is ChEMBL document CHEMBL3861956, “Lignans from the Australian Endemic Plant Austrobaileya scandens” (J Nat Prod, 2016).

Take `COc1cc([C@@H]2c3cc4c(cc3C[C@@H](C)[C@@H]2C)OCO4)cc(OC)c1OC`: in [1], the IC50 (as a rule, the concentration that inhibits the measured activity by half) amounted to 823 nM.

`COc1cc(C(c2ccc(O)c(OC)c2)[C@@H](C)[C@H](C)CO)ccc1O` displayed an IC50 in [1] of 6360 nM.

For the compound `COc1cc([C@@H]2c3cc4c(c(OC)c3C[C@H]3COC(=O)[C@@H]32)OCO4)cc2c1OCO2`, half-maximal inhibition in experiment [1] (IC50) required 47 nM.

`CC(=O)O[C@H]1C(=O)[C@@]2(C)[C@H]([C@H](OC(=O)c3ccccc3)[C@]3(O)C[C@H](OC(=O)[C@H](O)[C@@H](NC(=O)c4ccccc4)c4ccccc4)C(C)=C1C3(C)C)[C@]1(OC(C)=O)CO[C@@H]1C[C@@H]2O` [PACLITAXEL] registered a half-inhibitory concentration (IC50) in experiment [1] of 2 nM.

Compound `COc1cc([C@@H]2c3cc4c(c(OC)c3C[C@H]3COC(=O)[C@@H]32)OCO4)cc(OC)c1OC` gave a concentration for half-maximal inhibition (IC50) in [1] of 16 nM.

As for `C[C@H]1[C@H](C)C(=O)O[C@@H]1c1ccc2c(c1)OCO2`, testing at 10 µM in experiment [2] gave an inhibition of 15%.

Regarding `COc1cc([C@@H]2c3cc4c(cc3C[C@H]3COC(=O)[C@@H]32)OCO4)cc2c1OCO2` [AUSTROBAILIGNAN 1], the concentration for half-maximal inhibition (IC50) in experiment [1] is 50 nM.

As for `COc1cc([C@@H]2c3cc4c(cc3C[C@@H](C)[C@@H]2C)OCO4)cc2c1OCO2`, in experiment [1], the half-inhibitory concentration (IC50) came out at 2060 nM.

On to `COc1cc([C@@H]2c3cc4c(cc3C[C@H]3COC(=O)[C@@H]32)OCO4)cc(OC)c1OC` [DESOXYPODOPHYLLOTOXIN], for which, in experiment [1], inhibition was half-maximal at 18 nM (IC50).

For the compound `C[C@H](Cc1ccc2c(c1)OCO2)[C@H](C)Cc1ccc2c(c1)OCO2`, the inhibition (usually the change of the read-out against control, counted positive when it falls) at 10 µM in [2] came out at 27%.

With `COc1cc(C(=O)O[C@@H](c2ccc3c(c2)OCO3)[C@H](C)C(C)=O)ccc1O`, the Activity result in experiment [3], in [4], in [5], in experiment [6], in [7] and in experiment [8] was “Dose-dependent effect” each time. For the same compound, the Activity result in [9] is “Dose-dependent effect”; in experiment [10] it was “Dose-dependent effect”; in experiment [11], 62.6%; in [12], 27.5%; in experiment [13] it was 9.9%; in experiment [14] it was 63.4%. Also, the Activity in experiment [15] was 32.2%; in [16], 4.4%; in [17] it was 61.1%; in experiment [18], 35.1%; in experiment [19] it was 3.8%. This compound also yielded an IC50 in experiment [1] of 1910 nM.

In experiment [1], `COc1cc([C@@H]2c3cc4c(cc3C[C@@H](C)[C@@H]2C(=O)O)OCO4)cc2c1OCO2` returned an IC50 of 1630 nM.

On to `COc1cc([C@@H]2O[C@H](c3ccc4c(c3)OCO4)[C@@H](C)[C@@H]2C)ccc1O`, for which the 50% inhibitory concentration (IC50) in experiment [1] was 5110 nM.
